Laboratory results taken from ChEMBL document CHEMBL1127740, “The discovery of capsazepine, the first competitive antagonist of the sensory neuron excitants capsaicin and resiniferatoxin” (J Med Chem, 1994).
pEC50, pIC50: −log10 of the molar value.

Experiments:
[1] = species: Rattus norvegicus; assay: In vitro agonist activity against [Ca2+] uptake in neonatal rat cultured spinal sensory neurons; format: functional
Method in brief: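 Neonatal rat dorsal root ganglia were dissociated with collagenase then trypsin and cultured with 10% horse serum, 1 μg/mL NGF and 48 h of 10^-4 M cytosine arabinoside. Assays used 3–7-day cultures washed in Ca-free HEPES-buffered BSS (pH 7.4). Compound with 10 μCi/mL 45Ca2+ and 1% DMSO was applied for 10 min at room temperature; SDS extract was scintillation counted. Medium-only background; EC50 from ≥6 replicates/concentration.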

[2] = species: Rattus norvegicus; assay: In vitro antagonist activity against [Ca2+] uptake in neonatal rat cultured spinal sensory neurons; format: functional
Method in brief: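 Cultured neonatal rat DRG neurons (3–7 days old, non-neuronal cells removed with cytosine arabinoside) were washed in Ca-free HEPES BSS, pH 7.4. 45Ca2+ uptake stimulated by a fixed 0.5 μM agent was measured with test compound in 1% DMSO over 10 min at room temperature. Cells were lysed with SDS and scintillation counted. IC50 is 50% reduction of the evoked response, from ≥6 replicates/concentration.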

Row | Compound | pEC50 [1] | pIC50 [2]
1 | Oc1ccc2c(c1O)CCN(C(=S)NCCc1ccc(Cl)cc1)C2 | < 4.00 | 6.36
2 | CCCCCCCC/N=C(\S)N1CCc2c(ccc(O)c2O)C1 | < 4.00 | 5.46
3 | COc1cc2c(cc1OC)CN(/C(S)=N/CCc1ccc(Cl)cc1)CCC2 | < 4.00 | 5.16
4 | COc1cc2c(cc1O)CN(/C(S)=N/CCc1ccc(Cl)cc1)CC2 | 5.91 | –
5 | COc1cc2c(cc1O)CN(/C(S)=N/CCc1ccc(Cl)cc1)C2 | < 4.00 | < 4.00
6 | Oc1cc2c(cc1O)CN(C(=S)NCCc1ccc(Cl)cc1)CCC2 [CAPSAZEPINE] | < 4.00 | 6.38

The next compounds have a higher pEC50 [1] than those just listed; values first:

Row | pEC50 [1] | pIC50 [2] | Compound
7 | 5.96 | 5.91 | COc1cc2c(cc1O)CCN(/C(S)=N/CCc1ccc(Cl)cc1)C2
8 | 6.13 | – | CCCCCCCC/N=C(\S)N1CCc2cc(O)c(O)cc2C1
9 | 6.26 | – | Oc1cc2c(cc1O)CN(C(=S)NCCc1ccc(Cl)cc1)C2
10 | 6.54 | – | Oc1cc2c(cc1O)CN(C(=S)NCCc1ccc(Cl)cc1)CC2
11 | 7.00 | – | Oc1ccc(CNC(=S)NCCc2ccc(Cl)cc2)cc1O
12 | 7.22 | – | CCCCCCCC/N=C(\S)NCc1ccc(O)c(OC)c1
13 | 7.22 | – | COc1cc(C/N=C(\S)NCCc2ccc(Cl)cc2)ccc1O
